High-throughput results as filed in PubChem BioAssay.
Rin1 Abl inh – inhibitors of Rin1-Abl protein binding, primary screen, biochemical, TR-FRET. Tyrosine-protein kinase ABL1 (Homo sapiens) + Ras and Rab interactor 1 (Homo sapiens), …. inhibition, % at 7.35 µM. 360,000 compounds, 0.4% hits. AID 588664, 2011; in the data active = inhibition above about 5%, passing the limit was not always enough
UCH37 inh – inhibitors of human UCH37 deubiquitinase, primary screen, biochemical, Ub-AMC cleavage, fluorescence. inhibition, % (concentration not given with the values). Ubiquitin carboxyl-terminal hydrolase isozyme L5 (Homo sapiens), Q9Y5K5. 330,000 compounds, 0.33% hits. AID 588478, 2011. purified proteasome/UCH37;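 active = mean inhibition over replicate wells above about 20%, limit read from the data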;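 also: 0% = compound-free wells with enzyme and 100% = wells lacking proteasome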
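Schedule: 30 min plus 25 min, room temperature / Material: human UCH37 within purified proteasomes / Technique: AMC fluorescence intensity at 355/460 nm / Buffer or medium: pH 7.4 Tris-HCl (50 mM) with ovalbumin, ATP-MgCl2, DTT / Controls: wells without proteasome as full block, compound-free enzyme plus substrate as uninhibited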
Tb MetRS inh – T. brucei MetRS inhibitors, primary screen, biochemical, luminescence; 360,000 compounds, 0.4% hits; purified T. brucei MetRS, ATP depletion, Kinase-Glo luminescence; inhibition, % at 11.9 µM; AID 624268, 2012;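 active = inhibition above a per-plate cutoff of the control wells' mean inhibition plus 3 SD, cut at about 5.5% in these data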;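 also: 0% = DMSO wells median and 100% = median of wells with control inhibitor compound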
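Dosing: 11.9 µM single point; system: parasite MetRS enzyme; technique: luminescence of leftover ATP; times: 15 min enzyme-compound preincubation, 2 h reaction, 10 min detection, 25 °C; replicates: each compound tested once; read-out basis: percent inhibition relative to median high and low control wells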
ATG4B inhibitor – ATG4B protease inhibitors, primary screen, biochemical, fluorescence, uHTS | Cysteine protease ATG4B (Homo sapiens), Q9Y4P1 | ATG4B cleavage of LC3-PLA2, NBD-HPC fluorescence, 1 h | inhibition, % at 8.33 µM | 340,000 compounds, 0.51% hits | AID 504462, 2011; in the data active = inhibition above about 40%
Rin1-Abl confirm – Rin1-Abl binding inhibitor retest, confirmation, biochemical, TR-FRET | shares compounds with Rin1 Abl inh | purified proteins | inhibition, % at 7.35 µM | 1,300 compounds, 49% hits | AID 602124, 2011
GFP quencher – GFP fluorescence inhibitors and quenchers, artefact control for Rin1-Abl interaction inhibitor project, biochemical | shares compounds with Rin1 Abl inh | inhibitors/quenchers counterscreen | inhibition, % at 6.75 µM | 1,300 compounds, 8.5% hits | AID 602125, 2011;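 also: ABL1-eGFP fusion protein alone without its partner RIN1-SBP; 0% = protein with vehicle and 100% = wells lacking protein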
GFP quench DR – GFP fluorescence inhibitors and quenchers, dose response, artefact control for Rin1-Abl interaction inhibitor project, biochemical. shares compounds with Rin1 Abl inh. GFP fluorescence interference/quenching counterscreen. IC50, µM. 230 tested, under 10 active; call rule not given here;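 also: ABL1-eGFP fusion protein alone without its RIN1 binding partner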
* hit, by the source's call; . = not tested or not shown. Sampled rows, rich in hits. Any-hit rate of the full collection: about 1.4%. Rule as the data show it, unless noted: active = inhibition above about 6.5%; inactive = the rest.

SMILES	Rin1 Abl inh	UCH37 inh	Tb MetRS inh	ATG4B inhibitor	Rin1-Abl confirm	GFP quencher	others
CC(/C=N/n1c(-c2ccco2)n[nH]c1=S)=C\c1ccccc1	7.4*	.	-0.2	13.6	-0.9	0.3
O=C(Cc1ccccc1)Nc1ccc(NC(=O)c2ccc(Br)cc2)cc1	0.3	-9.1	-1.2	7.0	.	.
CCCCn1c(N)c(N(CC(C)C)C(=O)c2ccc(S(=O)(=O)N(CC)c3ccccc3)cc2)c(=O)[nH]c1=O	1.2	0.2	-0.4	-3.0	.	.
FC(F)(F)c1cccc(NC(=S)NC(c2ccccc2)c2ccccc2)c1	-0.6	-6.5	-1.2	11.2	.	.
C=C1c2cccc(O)c2C(O)=C2C(=O)[C@]3(O)C(O)=C(C(N)=O)C(=O)[C@@H](N(C)C)[C@@H]3[C@@H](O)[C@H]12	23.1*	1.8	0.8	-23.4	16.9*	12.2*
CC1CCN(S(=O)(=O)c2ccc(NC(=O)CSc3ncccc3C(=O)O)cc2)CC1	-1.0	2.5	-0.3	-5.2	.	.
CCOC(=O)c1cc2c(C)nn(-c3ccccc3)c2s1	-2.1	1.0	0.0	-0.5	.	.
Cc1ccc2cc3c(NC(=O)c4cccnc4)nn(C)c3nc2c1	6.0*	-14.8	-0.2	1.2	21.2*	0.5
CSc1ccc(C(=O)c2[nH]c(=O)[nH]c2C)cc1	-3.0	3.4	0.3	5.1	.	.
CC(C)N(C)c1ncnc2c1ncn2[C@H]1CN(Cc2ccccc2)C[C@@H](CO)O1	3.5	.	0.3	.	.	.
CCc1nnc(NC(=O)CSc2nnc(CNC(=O)c3cc(OC)c(OC)c(OC)c3)o2)s1	8.2*	4.6	-0.8	-3.3	-1.3	0.1
CCOc1ccccc1N(C(=O)c1snc(C(N)=O)c1N)C(C(=O)NCC1CCCO1)c1ccc2ncccc2c1 (stereo not given)	21.3*	-137.1	0.0	-2.2	28.5*	-1.0	GFP quench DR=>67.5
O=c1[nH]c(CSc2ccccn2)nc2c1oc1ccccc12	9.9*	4.1	0.7	-6.9	-4.5	0.9
Cc1ccc(NC(=O)Cn2nc(C(F)(F)F)c3c2CCC3)cc1	5.0*	2.2	0.0	2.9	0.6	-2.5
CCCN(C(=O)C1CCCN(c2ncnc3c2nc2n3CCCCC2)C1)c1ccc(F)cc1 (stereo not given)	8.5*	0.8	0.2	-3.3	-1.5	-0.5
COc1ccc(NC(=S)Nc2cccc([N+](=O)[O-])c2)cc1	2.3	1.5	-0.2	9.8	.	.
Cc1cc([N+](=O)[O-])nn1CCCC(=O)Nc1ccc2c(c1)OCO2	3.7	2.1	-0.4	-0.3	.	.
CC(=O)Nc1ccc(Oc2ccc(-c3noc(C)n3)cc2)cc1	0.8	-2.7	-1.6	-3.3	.	.
COc1cc(C=c2c3ccccc3n3c2cc(-c2ccccc2)[n+]3C)cc(OC)c1OC	14.3*	.	-0.1	2.5	-4.2	3.1
O=C(Nc1nnc(Cc2ccc(Cl)cc2)s1)c1ccco1	7.4*	2.1	-0.9	-0.9	-0.6	-0.9
O=C1N(c2ccc(Cl)cc2)C(c2ccccc2)N2CCCN12 (stereo not given)	8.3*	1.2	-0.8	4.0	11.6*	-0.3
O=C(CCCCCN1C(=O)c2cccc3cccc(c23)C1=O)NCCCO	-5.8	-121.4	-0.1	-0.2	.	.
CCN(CC)S(=O)(=O)c1ccc(NC(=O)C2COc3ccccc3O2)cc1 (stereo not given)	-0.7	1.6	-0.4	-0.4	.	.
COCCN(CCOC)C(=O)CSc1ccc(S(=O)(=O)N2CCN(C)CC2)cn1	12.0*	-1.2	-0.2	-0.2	25.5*	0.8	GFP quench DR=>67.5
CCCc1cc(N2CCN(C(=O)c3ccco3)CC2)n2c(nc3ccccc32)c1C#N	-9.4	-167.4	-0.2	-24.8	.	.
SMILES	Rin1 Abl inh	UCH37 inh	Tb MetRS inh	ATG4B inhibitor	Rin1-Abl confirm	GFP quencher	others
O=C(CSc1nc2ccccc2s1)NC1CCCc2ccccc21 (stereo not given)	7.5*	4.3	-0.1	28.8	-0.7	1.2
CC(C)CNC(=O)CSc1nnc(-c2ccc(Cl)cc2)n1N	2.3	1.2	-1.0	-2.3	.	.
Cc1oc2cc3c(C(=O)N4CCCCC4)c(C)oc3cc2c1C(=O)N1CCCCC1	2.0	0.8	-0.5	-2.8	.	.
CCC1(CC)C(=O)C2=C3C1[C@H](C(=O)OC)C=C(C(=O)OC)C[C@H]3n1c(=O)n(-c3ccccc3)c(=O)n1[C@H]2C (stereo not given in full)	24.0*	2.5	-0.4	-4.4	22.6*	2.1	GFP quench DR=>67.5
COc1cc(CN2C[C@@H](CO)O[C@@H](n3cnc4c(NCc5ccc(F)cc5)ncnc43)C2)cc(OC)c1OC	10.9*	.	-0.3	.	6.5*	-3.3
CCCc1cc(=O)[nH]c(SCC(=O)NC2CCCCCCC2)n1	9.1*	0.3	-0.3	0.5	0.7	-0.6
CCC(=O)Nc1ncc2c(n1)CC(c1ccco1)CC2=O (stereo not given)	2.1	-3.2	0.0	-2.5	.	.
O=C(Cn1cc(COc2ccccc2[N+](=O)[O-])nn1)c1ccc(O)cc1	7.7*	.	-0.6	.	-1.4	1.6
Oc1ccccc1/C=N/n1c(-c2ccccc2)n[nH]c1=S	-1.9	.	0.2	0.1	.	.
O=c1[nH]c(Nc2ccccc2Cl)cc2ccccc12	5.1	-14.8	4.3	-3.9	.	.
Cc1nn(CC(=O)NCC(C)c2ccccc2)c(=O)c2cc3occc3n12 (stereo not given)	0.8	1.2	0.4	3.2	.	.
CCCSc1nnc(CSc2nc(C)cc(C)n2)n1C	19.8*	-2.2	-0.7	-8.6	14.8*	2.6
CN(CC(=O)Nc1ccccc1Br)C(=O)CNC(=O)c1ccc(Oc2ccccc2)cc1	7.6*	2.2	-0.5	-5.7	-2.3	0.3
COc1ccc(C(C(=O)NC2CCCCC2)N(C(=O)c2snc(C(N)=O)c2N)c2ccc(OC)cc2OC)cc1 (stereo not given)	18.3*	-23.1	-0.5	14.3	14.8*	0.3
CCNS(=O)(=O)c1ccc(CCC(=O)O)cc1	8.8*	4.0	-0.8	12.3	-1.0	0.8
CN(C)c1ncnc2c1ncn2[C@H]1CN(Cc2ccc(-c3ccccc3)cc2)C[C@@H](CO)O1	20.2*	.	-0.1	.	14.9*	-2.0
COc1cccc(C(=O)c2ncc(C(F)(F)F)cc2Cl)c1	13.2*	-0.9	0.6	-3.1	-3.4	0.0
CCn1c(C)nc2cc(C(=O)N/N=C/c3ccc(O)c(O)c3O)ccc21	45.2*	.	-0.8	0.3	53.0*	23.1*
